Assay results from different studies.
Melanocortin receptor 3: Melanocortin receptor 3 (Mus musculus, UniProt P33033)
ADORA2B: Adenosine receptor A2b (ADORA2B, Homo sapiens, UniProt P29275)
BRD2 BD2: Bromodomain-containing protein 2, BD2 (BRD2, Homo sapiens, UniProt P25440)
PBRM1 bromodomain: Protein polybromo-1, bromodomain (PBRM1, Homo sapiens, UniProt Q86U86)

CSCC[C@H](NC(=O)[C@@H](NC(=O)[C@@H](N)Cc1ccc(O)cc1)C(C)C)C(=O)NCC(=O)N[C@@H](Cc1c[nH]cn1)C(=O)N[C@@H](Cc1ccccc1)C(=O)O — EC50 (Melanocortin receptor 3; reporter gene, agonist): > 100 µM
CCCCCCCC/C=C\CCCCCCCC(=O)SCCNC(=O)CCNC(=O)[C@H](O)C(C)(C)COP(=O)(O)OP(=O)(O)OC[C@H]1O[C@@H](n2cnc3c(N)ncnc32)[C@H](O)[C@@H]1OP(=O)(O)O — Kd (fadR (Vibrio cholerae, UniProt Q9KQU8); binding, ITC): 6 nM
CCC(C)N1CCCn2c1nc1c2c(=O)n(C)c(=O)n1C (stereo not shown) — Ki (ADORA2B; ligand displacement, radioligand; cell membranes): > 10 µM
N=C(N)NCCC[C@H](NC(=O)[C@H](CC(=O)O)NC(=O)[C@H](Cc1c[nH]c2ccccc12)NC(=O)[C@H](CCCNC(=N)N)NC(=O)[C@@H](N)Cc1ccccc1)C(=O)N[C@@H](Cc1ccccc1)C(=O)NCC(=O)O — EC50 (Melanocortin receptor 3; reporter gene, agonist): > 100 µM
Cc1noc(C)c1-c1ccc(-c2nc3cnccn3c2NC(C)(C)C)cc1 — Kd (BRD2 BD2; cell-free assay, competition with immobilised ligand): 95 nM
CCCCOc1nc(N)c2[nH]c(=O)n(CCN)c2n1 — EC50 (Toll-like receptor 7 (TLR7, Homo sapiens, UniProt Q9NYK1); reporter gene, agonist): 127 µM
Cc1ncsc1-c1ccc(CNC(=O)[C@@H]2C[C@H](O)CN2C(=O)[C@@H](NC(=O)C2(F)CC2)C(C)(C)C)c(OCCOc2ccc(CN3CCN(c4cc(-c5ccccc5O)nnc4N)CC3)cc2)c1 — Kd (PBRM1 bromodomain; binding, SPR): 620 nM
N=C(N)NCCC[C@H](NC(=O)[C@H](CC(=O)O)NC(=O)[C@H](Cc1c[nH]c2ccccc12)NC(=O)[C@@H](N)CCCNC(=N)N)C(=O)N[C@@H](Cc1ccccc1)C(=O)NCC(=O)O — EC50 (Melanocortin receptor 3; reporter gene, agonist): > 100 µM
CCN1CCCn2c1nc1c2c(=O)n(C)c(=O)n1C — Ki (ADORA2B; ligand displacement, radioligand; cell membranes): > 10 µM
N=C(N)NCCC[C@H](NC(=O)[C@H](Cc1ccccc1)NC(=O)[C@@H](N)Cc1cnc[nH]1)C(=O)N[C@@H](Cc1c[nH]c2ccccc12)C(=O)O — EC50 (Melanocortin receptor 3; reporter gene, agonist): > 100 µM
CCCN1CCCn2c1nc1c2c(=O)n(C)c(=O)n1C — Ki (ADORA2B; ligand displacement, radioligand; cell membranes): > 10 µM
CSCC[C@H](NC(=O)[C@@H](N)Cc1ccc(O)cc1)C(=O)N[C@@H](Cc1c[nH]cn1)C(=O)N[C@@H](Cc1ccccc1)C(=O)N[C@@H](CCCNC(=N)N)C(=O)N[C@@H](Cc1c[nH]c2ccccc12)C(=O)N[C@@H](Cc1ccccc1)C(=O)O — EC50 (Melanocortin receptor 3; reporter gene, agonist): 10.4 µM
CN1CCCn2c1nc1c2c(=O)n(C)c(=O)n1C — Ki (ADORA2B; ligand displacement, radioligand; cell membranes): > 10 µM
CCOc1cc(-c2nncn2C)ccc1Nc1ncc2cc(C)nc(NCC(C)(C)C)c2n1 — Kd (Dual serine/threonine and tyrosine protein kinase (DSTYK, Homo sapiens, UniProt Q6XUX3); binding, competition with immobilised ligand): 170 nM
CCCCCN1CCCn2c1nc1c2c(=O)n(C)c(=O)n1C — Ki (ADORA2B; ligand displacement, radioligand; cell membranes): > 10 µM
CCCCCCCCCCCCC/C=C/[C@@H](O)[C@@H](N)COP(=O)(O)O — Kd (Potassium channel subfamily K member 2 (KCNK2, Homo sapiens, UniProt O95069); binding, BRET): > 500000 nM
N=C(N)NCCC[C@H](NC(=O)[C@H](CC(=O)O)NC(=O)[C@H](Cc1c[nH]c2ccccc12)NC(=O)[C@H](CCCNC(=N)N)NC(=O)[C@@H](N)Cc1ccccc1)C(=O)N[C@@H](Cc1ccccc1)C(=O)O — EC50 (Melanocortin receptor 3; reporter gene, agonist): 20.4 µM
CCNC(=O)[C@H]1O[C@@H](n2cnc3c(N)nc(NN=C[C@H]4CCC=CO4)nc32)[C@H](O)[C@@H]1O — EC50 (ADORA2B; GTPγS binding, agonist; cell membranes): 13.2 µM
CC(C)CC(C)N1CCCn2c1nc1c2c(=O)n(C)c(=O)n1C (stereo not shown) — Ki (ADORA2B; ligand displacement, radioligand; cell membranes): > 10 µM
CC(=O)N[C@H](C(=O)N1C[C@H](O)C[C@H]1C(=O)NCc1ccc(-c2scnc2C)cc1)C(C)(C)SCCCCCCNC(=O)C[C@@H]1N=C(c2ccc(Cl)cc2)c2c(sc(C)c2C)-n2c(C)nnc21 — Kd (BRD2 BD2; binding, ITC): 94 nM
N=C(N)NCCC[C@H](NC(=O)[C@H](CC(=O)O)NC(=O)[C@H](Cc1c[nH]c2ccccc12)NC(=O)[C@H](CCCNC(=N)N)NC(=O)[C@H](Cc1ccccc1)NC(=O)[C@H](Cc1c[nH]cn1)NC(=O)CN)C(=O)N[C@@H](Cc1ccccc1)C(=O)NCC(=O)O — EC50 (Melanocortin receptor 3; reporter gene, agonist): 0.76 µM
CCCCN1CCC(COC(=O)c2ccc(N)c(OC)c2)CC1 — Ki (5-hydroxytryptamine receptor 4 (HTR4, Homo sapiens, UniProt Q13639); ligand displacement, radioligand): 0.0011 µM
Cc1cc2ccccc2n1CCNC(=O)c1ccc(N2CCCCC2)cc1 — Kb (Prostaglandin E2 receptor EP2 subtype (PTGER2, Homo sapiens, UniProt P43116); cAMP, antagonist, TR-FRET): ~10 nM
CCCCN1CCC(COC(=O)c2ccc(N)c(OCF)c2)CC1 — Ki (Beta-3 adrenergic receptor (ADRB3, Homo sapiens, UniProt P13945); cell-free assay, radioligand): > 10 µM
N=C(N)NCCC[C@H](NC(=O)[C@H](CC(=O)O)NC(=O)[C@H](Cc1c[nH]c2ccccc12)NC(=O)[C@H](CCCNC(=N)N)NC(=O)[C@H](Cc1ccccc1)NC(=O)[C@@H](N)Cc1c[nH]cn1)C(=O)N[C@@H](Cc1ccccc1)C(=O)NCC(=O)O — EC50 (Melanocortin receptor 3; reporter gene, agonist): 2.67 µM
Cc1ncsc1-c1ccc(CNC(=O)[C@@H]2C[C@H](O)CN2C(=O)[C@@H](NC(=O)C2(F)CC2)C(C)(C)C)c(OCCc2ccc(CN3CCN(c4cc(-c5ccccc5O)nnc4N)CC3)cc2)c1 — Kd (PBRM1 bromodomain; binding, SPR): 1200 nM
CC(C)CCCC(C)N1CCCn2c1nc1c2c(=O)n(C)c(=O)n1C (stereo not shown) — Ki (ADORA2B; ligand displacement, radioligand; cell membranes): > 10 µM
c1cncc(-c2cccc(Nc3nccc(NC4CCCCC4)n3)c2)c1 — Kd (Tyrosine-protein kinase JAK1, JH2 (JAK1, Homo sapiens, UniProt P23458); binding, competition with immobilised ligand): 290 nM
